In ChEMBL document CHEMBL1135550, “Highly potent geminal bisphosphonates. From pamidronate disodium (Aredia) to zoledronic acid (Zometa)” (J Med Chem, 2002):

What was measured:
Rattus norvegicus [1] = assay: Effective dose after subcutaneous administration to TPTX rats for 50% reduction of hypercalcemia; assay type: functional; conditions: sc
Procedure, shortened: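 Young male rats (130-150 g) were thyroparathyroidectomized and allowed 4 days to recover, then fasting serum was sampled. Animals with serum Ca above 1.88 mM were discarded, and the rest were randomized into groups of 5. On days 5-8, 1,25(OH)2D3 (125 pmol/kg sc) was given with graded sc doses of bisphosphonate, and total serum calcium was measured. ED50 is the sc dose halving the hypercalcemia.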

[2] = Ratio of calvaria mineralization to calvaria bone resorption; assay type: functional
Mus musculus [3] = species on record: Mus musculus; assay: Inhibition of bone resorption in the calvaria assay of mouse; assay type: functional
Mus musculus [4] = species on record: Mus musculus; assay: Inhibition of bone mineralization in the calvaria assay of mouse; assay type: functional
[5] = Therapeutic ratio comparing nephrotoxic potential versus bone antiresorptive potency ( reciprocal of ED50 (TPTX assay) / the total urinary malate dehydrogenase excretion); assay type: ADME; conditions: urine; read-out: Therapeutic ratio
Procedure, shortened: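 Ratio = (1/TPTX ED50 in mg/kg) ÷ total urinary malate dehydrogenase units, pooled from eight 24-h urine collections after starting repeated sc dosing. ED50 model: young male rats (130-150 g), thyroparathyroidectomized, 4-day recovery; rats with fasting serum Ca above 1.88 mM excluded; groups of 5. Days 5-8: 1,25(OH)2D3 125 pmol/kg sc plus graded sc bisphosphonate. ED50 = dose halving the hypercalcemia (total serum calcium).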

Mus musculus [6] = species on record: Mus musculus; assay: Inhibition of mineralization in the calvaria assay of mouse; assay type: functional
Procedure, shortened: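 In vitro mineralization assay in mouse calvaria cultures. The read-out is calcium incorporation into the calvaria.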

Rattus norvegicus [7] = species on record: Rattus norvegicus; assay: Compound was tested for increased urinary excretion of MDH in rats after a treatment period of 14 days in renal tolerability model; assay type: functional, Urine
Rattus norvegicus [8] = species on record: Rattus norvegicus; assay: Effective dose for increased cancellous bone calcium in young intact rats after a treatment period of 10 days; assay type: functional; conditions: 240 h
Rattus norvegicus [9] = species on record: Rattus norvegicus; assay: Effective dose for increased cancellous bone hydroxy proline in young intact rats after a treatment period of 10 days; assay type: functional; conditions: 240 h
Rattus norvegicus [10] = species on record: Rattus norvegicus; assay: Effective dose for increased radiographic bone density in young intact rats after a treatment period of 10 days; assay type: functional; conditions: 240 h
Rattus norvegicus [11] = species on record: Rattus norvegicus; assay: Effective dose for increased cancellous bone area in young intact rats after a treatment period of 10 days; assay type: functional; conditions: 240 h
Rattus norvegicus [12] = species on record: Rattus norvegicus; assay: Compound was tested for increased mucosal permeability of perfused ileal loop in rats after a treatment period of 2 hr in intestinal tolerability model; assay type: functional
Rattus norvegicus [13] = species on record: Rattus norvegicus; assay: Effective dose for increased serum urea level rats after a treatment period of 1 hr in renal tolerability model; assay type: functional
[14] = Therapeutic ratio comparing nephrotoxic potential versus bone antiresorptive potency (reciprocal of ED50 (TPTX assay) / the total urinary malate dehydrogenase excretion); assay type: ADME, tissue-based, Urine
Procedure, shortened: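 Rats received repeated sc injections, with saline-injected controls. Malate dehydrogenase was totalled in units over eight 24-h urine collections from the start of dosing. The ratio is the reciprocal of the TPTX hypercalcemia ED50 (mg/kg) divided by total urinary MDH units.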

Rattus norvegicus [15] = species on record: Rattus norvegicus; assay: Effective dose for increased cancellous bone hydroxy proline in young interact rats after a treatment period of 10 days; assay type: functional; conditions: 240 h
Rattus norvegicus [16] = species on record: Rattus norvegicus; assay: Effective dose for increased mucosal permeability of perfused ileal loop in rats after a treatment period of 2 hr in intestinal tolerability model; assay type: functional
Rattus norvegicus [17] = species on record: Rattus norvegicus; assay: Effective dose for increased cancellous bone calcium in young interact rats after a treatment period of 10 days; assay type: functional; conditions: 240 h
Rattus norvegicus [18] = species on record: Rattus norvegicus; assay: Effective dose for increased urinary excretion of MDH in rats after a treatment period of 14 days in renal tolerability model; assay type: functional, Urine
Rattus norvegicus [19] = species on record: Rattus norvegicus; assay: Effective dose for increased radiographic bone density in young interact rats after a treatment period of 10 days; assay type: functional; conditions: 240 h
Rattus norvegicus [20] = species on record: Rattus norvegicus; assay: Effective dose for increased cancellous bone area in young interact rats after a treatment period of 10 days; assay type: functional; conditions: 240 h

NCCCC(O)(P(=O)(O)O)P(=O)(O)O [ALENDRONIC ACID]
ED50 (Rattus norvegicus [1]): 8 µg/kg | Ratio [2]: 400 | IC50 (Mus musculus [3]): 50 nM | IC50 (Mus musculus [4]): 20000 nM | selectivity ratio [5]: 6.6

O.O=P(O)(O)C(O)(Cn1ccnc1)P(=O)(O)O [ZOLEDRONIC ACID]
IC50 (Mus musculus [6]): 30000 nM | NOL (Rattus norvegicus [7]): > 1000 µg/kg | Ratio [2]: 15000 | IC50 (Mus musculus [3]): 2 nM | ED50 (Rattus norvegicus [8]): 0.17 µg/kg | ED50 (Rattus norvegicus [9]): 1.1 µg/kg | ED50 (Rattus norvegicus [10]): 1.7 µg/kg | ED50 (Rattus norvegicus [11]): 0.071 µg/kg | NOL (Rattus norvegicus [12]): 10 mM | ED100 (Rattus norvegicus [13]): 38000 µg/kg

Cc1cnc(NC(P(=O)(O)O)P(=O)(O)O)s1
Therapeutic ratio [14]: 4.5 | ED50 (Rattus norvegicus [1]): 1.5 µg/kg | Ratio [2]: 375 | IC50 (Mus musculus [3]): 40 nM | IC50 (Mus musculus [4]): 15000 nM

NCCC(O)(P(=O)(O)O)P(=O)(O)O [PAMIDRONIC ACID]
IC50 (Mus musculus [6]): 100000 nM | ED50 (Rattus norvegicus [1]): 61 µg/kg | Ratio [2]: 500 | IC50 (Mus musculus [3]): 200 nM | ED50 (Rattus norvegicus [15]): 210 µg/kg | NOL (Rattus norvegicus [16]): 10 mM | selectivity ratio [5]: 1.2 | ED50 (Rattus norvegicus [17]): 22.7 µg/kg | NOL (Rattus norvegicus [18]): 0.1 mg/kg | ED50 (Rattus norvegicus [19]): 390 µg/kg | ED50 (Rattus norvegicus [20]): 7.1 µg/kg | ED100 (Rattus norvegicus [13]): 11000 µg/kg

CN(CCCc1ccccc1)CCC(O)(P(=O)(O)O)P(=O)(O)O
Therapeutic ratio [14]: 120 | ED50 (Rattus norvegicus [1]): 1 µg/kg | Ratio [2]: 80 | IC50 (Mus musculus [3]): 50 nM | IC50 (Mus musculus [4]): 4000 nM

CN(CCc1ccccc1)CCC(O)(P(=O)(O)O)P(=O)(O)O
Therapeutic ratio [14]: 19 | ED50 (Rattus norvegicus [1]): 1.4 µg/kg | Ratio [2]: 1500 | IC50 (Mus musculus [3]): 20 nM | IC50 (Mus musculus [4]): 30000 nM

CN(CCCOc1ccccc1)CCC(O)(P(=O)(O)O)P(=O)(O)O
Therapeutic ratio [14]: 84 | ED50 (Rattus norvegicus [1]): 0.5 µg/kg | Ratio [2]: 225 | IC50 (Mus musculus [3]): 40 nM | IC50 (Mus musculus [4]): 9000 nM
